According to ChEMBL document CHEMBL5653614, “Rescue of fragile X syndrome phenotypes in Fmr1 KO mice by the small-molecule PAK inhibitor FRAX486” (Proc Natl Acad Sci U S A, 2013):
Active and inactive are the calls of the source. No cut-off for these calls is given here.

How the values were obtained:
[1] = Drug uptake in FVB.129P2 mouse brain at 20 mg/kg,sc for 5 days and measured after 24 hrs by LC-MS/MS analysis; type: ADME, organism-based; settings: in vivo, 120 h, time 5 day
Outline: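 Mice dosed s.c. at 20 mg/kg once daily for up to 5 d; plasma and forebrain sampled 24 h after the last injection. Brain homogenized in 2 volumes of cold PBS; levels measured by LC-MS/MS. n = 3–4, mean ± SEM.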

Mus musculus [2] = test: (§1) Anti-seizure activity against 124dB loud auditory stimulus induced Fmr1 knockout FVB.129P2-Fmr1tm1Cgr/J mouse model of audiogenic seizure assessed as decrease in sound-induced wild running at 10 mg/kg,sc for 5 days followed by audiogenic seizure induction after 8 hrs post-treatment by audiogenic seizure assay (Rvb=100%); type: functional; design: scale not given: the % may be the effect or the level left; settings: time 5 day
Outline: (§2)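 Adult male Fmr1 KO mice given 10 or 20 mg/kg s.c. daily for 5 d in 20% hydroxypropyl-β-cyclodextrin vehicle. AGS assay run 8 h after the final injection: 2 min acclimation in an acrylic chamber, then a 124 dB auditory stimulus. Incidence of wild running and seizure recorded; χ2 comparison with vehicle.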

Mus musculus [3] = test: as §1, with “at 20” for “at 10”; type: functional; design: scale not given: the % may be the effect or the level left; settings: time 5 day; outline: as §2
Mus musculus [4] = test: Anti-seizure activity against 124dB loud auditory stimulus induced Fmr1 knockout FVB.129P2-Fmr1tm1Cgr/J mouse model of audiogenic seizure assessed as decrease in sound-induced wild running at 10 mg/kg,sc for 8 hrs followed by audiogenic seizure induction by audiogenic seizure assay (Rvb=100%); type: functional; design: scale not given: the % may be the effect or the level left
Outline: (§3)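 Adult male mice (10–17 wk). Single s.c. dose (0, 10, 20 or 30 mg/kg) in 20% (wt/vol) hydroxypropyl-β-cyclodextrin vehicle; AGS induced 8 h later. Mouse acclimated 2 min in a clear acrylic two-chamber box, then exposed to a 124 dB sound. Scored as percentage of animals showing each sequential phase (wild running, seizure, death by respiratory arrest); χ2 test against vehicle.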

Mus musculus [5] = test: Protective activity in Fmr1 knockout FVB.129P2-Fmr1tm1Cgr/J mouse assessed as decrease in apical dendritic spine density in layer II/III pyramidal neurons segment 7 at 20 mg/kg, sc and measured after 8 hrs by Golgi-Cox technique analysis; type: functional, organism-based
Outline: (§4)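 Adult male WT and Fmr1 KO FVB mice given 20 mg/kg s.c. or vehicle; brains collected 8 h later and Golgi stained. Apical dendrites of layer II/III pyramidal neurons in temporal cortex, originating 50–100 µm from the soma, were divided into ten 10-µm segments and spines counted. 40–60 neurons from 4–6 mice per group; one-way ANOVA.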

Mus musculus [6] = test: Anti-seizure activity against 124dB loud auditory stimulus induced Fmr1 knockout FVB.129P2-Fmr1tm1Cgr/J mouse model of audiogenic seizure assessed as decrease in sound-induced seizure at 20 mg/kg,sc for 8 hrs followed by audiogenic seizure induction by audiogenic seizure assay (Rvb=100%); type: functional; design: scale not given: the % may be the effect or the level left; outline: as §3
Mus musculus [7] = test: Protective activity in Fmr1 knockout FVB.129P2-Fmr1tm1Cgr/J mouse assessed as decrease in apical dendritic spine density in layer II/III pyramidal neurons segment 9 at 20 mg/kg, sc and measured after 8 hrs by Golgi-Cox technique analysis; type: functional, organism-based; outline: as §4
[8] = Drug concentration in FVB.129P2 mouse brain at 20 mg/kg,sc and measured after 1 hrs by LC-MS/MS analysis; type: ADME, organism-based; settings: read-out: Ct
Outline: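 WT FVB.129P2 mice got one s.c. injection of 20 mg/kg (2 mg/mL in 20% hydroxypropyl-β-cyclodextrin). Blood and forebrain were collected at time points from 15 min to 24 h. Forebrain was weighed, snap-frozen and homogenized in 2 volumes of cold PBS. Drug quantified by LC-MS/MS. n = 2–3, mean ± SEM.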

Mus musculus [9] = test: Protective activity in FVB.129P2-Pde6b+ Tyr c-ch/AntJ wild type mouse assessed as decrease in distance travelled at 20 mg/kg, sc for 5 days and measured during 18 to 30 mins by open field assay; type: functional, organism-based; settings: time 5.0 day
Outline: (§5)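 Adult male WT and Fmr1 KO mice dosed s.c. at 20 mg/kg or vehicle for 5 d; tested 4–5.5 h after dosing. Single mouse in a novel open field for 30 min, tracked by infrared sensors in 1-min bins; bar-graph values averaged over minutes 18–30. Mice beyond 2 SD in total distance, or immobile for 5 consecutive minutes, were excluded.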

Mus musculus [10] = test: Protective activity in Fmr1 FVB.129P2-Pde6b+ Tyr c-ch/AntJ wild type mouse assessed as change in apical dendritic spine density in cortical neuron at 20 mg/kg, sc and measured after 8 hrs by Golgi-Cox technique analysis; type: functional, organism-based; settings: Cortical neurone
Mus musculus [11] = test: Protective activity in Fmr1 knockout FVB.129P2-Fmr1tm1Cgr/J mouse model of Fragile X syndrome assessed as decrease in counterclockwise revolutions at 20 mg/kg, sc for 5 days by open field assay; type: functional, organism-based; settings: time 5.0 day; outline: as §5
Mus musculus [12] = test: Protective activity in Fmr1 knockout FVB.129P2-Fmr1tm1Cgr/J mouse assessed as decrease in apical dendritic spine density in layer II/III pyramidal neurons segment 6 at 20 mg/kg, sc and measured after 8 hrs by Golgi-Cox technique analysis; type: functional, organism-based; outline: as §4
Mus musculus [13] = test: Protective activity in Fmr1 knockout FVB.129P2-Fmr1tm1Cgr/J mouse model of Fragile X syndrome assessed as decrease in distance travelled at 20 mg/kg, sc for 5 days and measured during 18 to 30 mins by open field assay; type: functional, organism-based; settings: time 5.0 day; outline: as §5
[14] = target: Serine/threonine-protein kinase PAK 2 (Homo sapiens, UniProt Q13177); test: Inhibition of PAK2 (unknown origin) by Z'-LYTE functional assay
Serine/threonine-protein kinase PAK 2, sequence (Q13177 whole entry, canonical isoform): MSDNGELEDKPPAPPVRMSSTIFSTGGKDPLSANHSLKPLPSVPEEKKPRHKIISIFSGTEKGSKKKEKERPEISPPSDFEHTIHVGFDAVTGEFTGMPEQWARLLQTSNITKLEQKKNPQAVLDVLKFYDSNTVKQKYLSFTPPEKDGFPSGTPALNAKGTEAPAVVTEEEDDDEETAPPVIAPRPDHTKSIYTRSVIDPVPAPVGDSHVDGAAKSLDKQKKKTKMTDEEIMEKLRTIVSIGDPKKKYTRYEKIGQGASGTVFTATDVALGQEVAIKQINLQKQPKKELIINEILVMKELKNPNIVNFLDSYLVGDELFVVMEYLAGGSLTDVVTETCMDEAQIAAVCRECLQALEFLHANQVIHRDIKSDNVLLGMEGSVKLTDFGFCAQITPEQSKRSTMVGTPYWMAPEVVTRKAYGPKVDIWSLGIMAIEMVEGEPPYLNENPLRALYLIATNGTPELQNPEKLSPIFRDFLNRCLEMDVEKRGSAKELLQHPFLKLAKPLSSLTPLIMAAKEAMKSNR
Outline: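 Full-length PAK isoforms phosphorylating an optimized peptide substrate in a Z-LYTE biochemical kinase assay, 10-point inhibitor titration. Duplicates (n = 2, mean ± SEM) plotted semilog; IC50 from a variable-slope sigmoidal dose–response fit.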

Mus musculus [15] = test: Protective activity in Fmr1 knockout FVB.129P2-Fmr1tm1Cgr/J mouse assessed as decrease in apical dendritic spine density in layer II/III pyramidal neurons segment 8 at 20 mg/kg, sc and measured after 8 hrs by Golgi-Cox technique analysis; type: functional, organism-based; outline: as §4
Mus musculus [16] = test: Protective activity in FVB.129P2-Pde6b+ Tyr c-ch/AntJ wild type mouse assessed as decrease in horizontal movements at 20 mg/kg, sc for 5 days and measured for 30 mins by open field assay; type: functional, organism-based; settings: time 5.0 day; outline: as §5
Mus musculus [17] = test: as §1, with “seizure” for “wild running”, “(Rvb=96%)” for “(Rvb=100%)”; type: functional; design: scale not given: the % may be the effect or the level left; settings: time 5 day; outline: as §2
Mus musculus [18] = test: Anti-seizure activity against 124dB loud auditory stimulus induced Fmr1 knockout FVB.129P2-Fmr1tm1Cgr/J mouse model of audiogenic seizure assessed as decrease in sound-induced wild running at 30 mg/kg,sc for 8 hrs followed by audiogenic seizure induction by audiogenic seizure assay (Rvb=100%); type: functional; design: scale not given: the % may be the effect or the level left; outline: as §3
Mus musculus [19] = test: Protective activity in FVB.129P2-Pde6b+ Tyr c-ch/AntJ wild type mouse assessed as motor coordination at 20 mg/kg, sc and measured for 4 to 5.25 hrs by rotarod test; type: functional, organism-based; settings: time 4-5.25 hrs
Outline: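 Adult male WT and Fmr1 KO mice tested 4–5.5 h after s.c. 20 mg/kg or vehicle. Latency to fall or jump off the rotating cylinder recorded (max 3 min). Three trials per mouse, 30–40 min apart; per-mouse average latency compared.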

Question: Which results are given for CCn1c(=O)c(-c2ccc(Cl)cc2Cl)cc2cnc(Nc3ccc(N4CCNCC4)c(F)c3)nc21?
Answer: Drug uptake [1]: Active; Activity (Mus musculus [2]): 75%; Activity (Mus musculus [3]): 54%; Activity (Mus musculus [4]): 80%; Activity (Mus musculus [5]): inactive; Activity (Mus musculus [6]): 25%; Activity (Mus musculus [7]): inactive; concentration at 1 h [8]: 155 ng/g; Activity (Mus musculus [9]): Active; Activity (Mus musculus [10]): inactive; Activity (Mus musculus [11]): Active; Activity (Mus musculus [12]): inactive; Activity (Mus musculus [13]): Active; IC50 [14]: 0.0395 µM; Activity (Mus musculus [15]): inactive; Activity (Mus musculus [16]): Active; Activity (Mus musculus [17]): 50%; Activity (Mus musculus [18]): 0%; Activity (Mus musculus [19]): inactive
